# Several values for one entry are separate records, joined by “and”; a condition that tells them apart may be missing. Equal values may be shown once. Activity calls are given as the source filed them.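 How the source made its calls: active means compounds lowering the viability signal whose fitted AC50 is no more than ten times their top tested dose; inconclusive means flat fit with a 30 to 70% drop, or poor fit; inactive means the rest.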
# Test system: not listed separately
# Experiment: toxicity in U2OS HRE-luc cells, zinc medium, dose response, cytotoxicity control for HIF pathway activator project, zinc-supplemented medium, dry powder (AID 504323)
# Conditions: U2OS HRE-luciferase cells, viability toxicity, luminescence; at 38 µM (top of the series)
# In short: (§1)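 Material: human U2OS osteosarcoma cells carrying a 3×HRE-luciferase reporter; input: 6,000 cells/well; buffer or medium: 50 µM zinc sulfate final; timing: 24 h attachment, then 24 h compound exposure at 37 °C; signal: CellTiter-Glo luminescence for cell viability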
row,Structure (SMILES),"activity change, negative = toxicity"
1,O=C(Nc1nnc(-c2ccccc2)s1)c1cc(-c2ccccc2)on1,16.2% (inactive)
2,O=C(NCC1CC1)c1cc(-c2ccccc2)on1,22.5% (inactive)
3,C=CCNc1nc(-c2ccccn2)nnc1-c1ccccc1,29% (inactive)
4,O=C(NC1Cc2ccccc2C1)c1cc(-c2ccccc2)on1,-8.56% (inactive)
5,CN(C)c1nc(-c2ccccn2)nnc1-c1ccccc1,33.4% (inactive)
6,Cc1cccc(Nc2nc(-c3ccccn3)nnc2-c2ccccc2)n1,-13.3% (inactive)
7,c1ccc(-c2ccc(CNc3nc(-c4ccccn4)nnc3-c3ccccc3)cc2)cc1,7.11% (inactive)
8,Cc1cccc(CNc2nc(-c3ccccn3)nnc2-c2ccccc2)c1,-2.48% (inactive)
9,O=C(NCCCN1CCOCC1)c1cc(-c2ccccc2)on1,15.2% (inactive)
10,c1ccc(-c2nnc(-c3ccccn3)nc2N2CCN(c3ccncc3)CC2)cc1,16.2% (inactive)
11,O=C(NCCCO)c1cc(-c2ccccc2)on1,3.54% (inactive)
12,Oc1ccc(CNC2CCc3ccccc32)c2cccnc12 (centres undefined),-6.14% (inactive)
13,c1ccc(-c2nnc(-c3ccccn3)nc2N2CCC(c3ccccc3)C2)cc1 (centres undefined),-12.2% (inactive)
14,c1ccc(-c2cnc(Nc3nc(-c4ccccn4)nnc3-c3ccccc3)s2)cc1,10.3% (inactive)
15,Cc1ccc(CNC(=O)c2cc(-c3ccccc3)on2)cc1,-12.8% (inactive)
16,CN1CCN(C(=O)c2cc(-c3ccccc3)on2)CC1,2.31% (inactive)
17,c1ccc(CCNc2nc(-c3ccccn3)nnc2-c2ccccc2)cc1,-7.93% (inactive)
18,c1ccc(CNc2nc(-c3ccccn3)nnc2-c2ccccc2)cc1,11.5% (inactive)
19,Cc1ccccc1CNC(=O)c1cc(-c2ccccc2)on1,6.54% (inactive)
20,Clc1cccc(CNc2nc(-c3ccccn3)nnc2-c2ccccc2)c1,-1.81% (inactive)
21,C[C@H](Nc1nc(-c2ccccn2)nnc1-c1ccccc1)C1CCCCC1,-13.5% (inactive)
22,c1ccc(-c2nnc(-c3ccccn3)nc2NCCc2ccccn2)cc1,12.3% (inactive)
23,O=C(NCCN1CCCCC1)c1cc(-c2ccccc2)on1,14.1% (inactive)
24,CC(C)(C)CCNc1nc(-c2ccccn2)nnc1-c1ccccc1,-16.3% (inactive)
25,c1ccc(-c2nnc(-c3ccccn3)nc2NCc2ccccn2)cc1,-3.76% (inactive)

row,Structure (SMILES),"activity change, negative = toxicity"
1,Cc1ccccc1CNc1nc(-c2ccccn2)nnc1-c1ccccc1,-8.68% (inactive)
2,O=C(NCC1CCCCC1)c1cc(-c2ccccc2)on1,-11% (inactive)
3,Cc1cccc(NC(=O)c2cc(-c3ccccc3)on2)n1,2.1% (inactive)
4,Cc1ccc(Nc2nc(-c3ccccn3)nnc2-c2ccccc2)cn1,3.19% (inactive)
5,Cc1cccc(CNC(=O)c2cc(-c3ccccc3)on2)c1,-2.43% (inactive)
6,c1ccc(-c2nnc(-c3ccccn3)nc2N2CCC(N3CCOCC3)CC2)cc1,21.5% (inactive)
7,OCC1CCN(Cc2ccc(O)c3ncccc23)CC1,-18.1% (inactive)
8,c1ccc(-c2nnc(-c3ccccn3)nc2N2CCC(C3CCCCC3)C2)cc1 (centres undefined),25.2% (inactive)
9,O=C(c1cc(-c2ccccc2)on1)N1CCC(CO)CC1,9.31% (inactive)
10,CN(C)CCNC(=O)c1cc(-c2ccccc2)on1,7.75% (inactive)
11,O=C(NCCN1CCOCC1)c1cc(-c2ccccc2)on1,10.8% (inactive)
12,O=C(Nc1cn2ccccc2n1)c1cc(-c2ccccc2)on1,10.3% (inactive)
13,O=C(Nc1ncc(-c2ccccc2)o1)c1cc(-c2ccccc2)on1,-2.78% (inactive)
14,c1ccc(-c2nnc(-c3ccccn3)nc2NCCCN2CCOCC2)cc1,23.8% (inactive)
15,CC1CN(Cc2ccc(O)c3ncccc23)CC(C)O1 (centres undefined),-3.44% (inactive)
16,Oc1ccc(CN2CCc3ccccc3C2)c2cccnc12,-93.5% (inactive) and -0.278% (inactive)
17,Cc1ccc(CNc2nc(-c3ccccn3)nnc2-c2ccccc2)cc1,4.61% (inactive)
18,CC(C)(C)CCNC(=O)c1cc(-c2ccccc2)on1,-8.3% (inactive)
19,COc1ccc(CNc2nc(-c3ccccn3)nnc2-c2ccccc2)cc1,1.65% (inactive)
20,c1ccc(-c2cccc(CNc3nc(-c4ccccn4)nnc3-c3ccccc3)c2)cc1,21.1% (inactive)
21,CC(C)(C)OC(=O)N1CCN(Cc2ccc(O)c3ncccc23)CC1,6.73% (inactive)
22,O=C(NCCCn1ccnc1)c1cc(-c2ccccc2)on1,-5.48% (inactive)
23,CN1CCN(c2nc(-c3ccccn3)nnc2-c2ccccc2)CC1,-11.4% (inactive)
24,Oc1ccc(CN2CCC(Cc3ccccc3)CC2)c2cccnc12,-1.98% (inactive)
25,c1ccc(-c2nnc(-c3ccccn3)nc2NCCN2CCOCC2)cc1,3.62% (inactive)

row,Structure (SMILES),"activity change, negative = toxicity"
1,O=C(NCCCCO)c1cc(-c2ccccc2)on1,6.82% (inactive)
2,O=C(c1cc(-c2ccccc2)on1)N1CCC(N2CCCC2)CC1,4.1% (inactive)
3,COc1ccccc1N1CCN(Cc2ccc(O)c3ncccc23)CC1,-14.5% (inactive)
4,c1ccc(-c2nnc(-c3ccccn3)nc2NCC2CCOCC2)cc1,14.9% (inactive)
5,O=C(c1cc(-c2ccccc2)on1)N1CCc2cccnc21,-4.78% (inactive)
6,Cn1c(-c2ccccc2)cnc1NC(=O)c1cc(-c2ccccc2)on1,-1.6% (inactive)
7,CC(Nc1nc(-c2ccccn2)nnc1-c1ccccc1)c1ccccc1 (centres undefined),-0.542% (inactive)
8,c1ccc(-c2nnc(-c3ccccn3)nc2NCc2cccnc2)cc1,30.2% (inactive)
9,Cn1c(NC(=O)c2cc(-c3ccccc3)on2)nc2ccccc21,16% (inactive)
10,c1ccc(-c2csc(Nc3nc(-c4ccccn4)nnc3-c3ccccc3)n2)cc1,-2.4% (inactive)
11,O=C(Nc1nc(-c2ccccc2)cs1)c1cc(-c2ccccc2)on1,7.74% (inactive)
12,O=C(c1cc(-c2ccccc2)on1)N1CCC(N2CCOCC2)CC1,2.52% (inactive)
13,c1ccc(-c2nnc(-c3ccccn3)nc2NCC2CC2)cc1,20.9% (inactive)
14,OCCCNc1nc(-c2ccccn2)nnc1-c1ccccc1,17.6% (inactive)
15,Cc1ccc(NC(=O)c2cc(-c3ccccc3)on2)cn1,-11.1% (inactive)
16,O=C(Nc1nc2ccccc2s1)c1cc(-c2ccccc2)on1,18.7% (inactive)
17,O=C(Nc1ncc2ccccc2n1)c1cc(-c2ccccc2)on1,-15.3% (inactive)
18,O=C(Nc1cnc2ccccc2c1)c1cc(-c2ccccc2)on1,5.21% (inactive)
19,CCCCNC(=O)c1cc(-c2ccccc2)on1,15.6% (inactive)
20,OCC1CCN(c2nc(-c3ccccn3)nnc2-c2ccccc2)CC1,10.9% (inactive)
21,COc1cccc(CNc2nc(-c3ccccn3)nnc2-c2ccccc2)c1,-8.43% (inactive)
22,O=C(NCc1ccccc1)c1cc(-c2ccccc2)on1,4.7% (inactive)
23,O=C(Nc1ccc2ccccc2n1)c1cc(-c2ccccc2)on1,16.8% (inactive)
24,O=C(c1cc(-c2ccccc2)on1)N1CCN(c2ccncc2)CC1,-1.95% (inactive)

# Test system: U2OS HRE-luciferase cells, viability toxicity, luminescence
# Experiment: as above
# Conditions: not given
# In short: as §1
row,Structure (SMILES),AC50
1,Cn1c(-c2ccccc2)cnc1Nc1nc(-c2ccccn2)nnc1-c1ccccc1,> 38 µM (inactive)
2,c1ccc(-c2nnc(-c3ccccn3)nc2Nc2cnc3ccccc3n2)cc1,10.1 µM
3,c1ccc(-c2nnc(Nc3nc(-c4ccccn4)nnc3-c3ccccc3)s2)cc1,> 38 µM (inactive)
4,O=C(NC1CCc2ccccc2C1)c1cc(-c2ccccc2)on1 (centres undefined),> 38 µM (inactive)
5,c1ccc(-c2nnc(-c3ccccn3)nc2Nc2nc3ccccc3s2)cc1,8.1 µM

# — PubChem BioAssay AID504323 (Broad Institute, 2011)
